Data reported in ChEMBL document CHEMBL1159037, “Synthesis and biological evaluation of novel allophenylnorstatine-based HIV-1 protease inhibitors incorporating high affinity P2-ligands” (Bioorg Med Chem Lett, 2010).
pIC50, pKi: −log10 of the molar value.

Tested on: Human immunodeficiency virus 1
Assay: Antiviral activity against wild type HIV1 isolate ERS104pre in PHA-stimulated human PBMC assessed as inhibition of p24 antigen production
Assay type: functional, organism-based
Settings: Human immunodeficiency virus 1, isolate ERS104pre

Row | SMILES | pIC50
1 | CC(C)CN(C[C@@H](O)[C@H](Cc1ccccc1)NC(=O)O[C@H]1CCOC1)S(=O)(=O)c1ccc(N)cc1 | 7.35
2 | Cc1ccccc1CNC(=O)[C@H]1N(C(=O)[C@@H](O)[C@H](Cc2ccccc2)NC(=O)O[C@H]2CO[C@H]3OCC[C@H]32)CSC1(C)C | 7.51
3 | COC(=O)N[C@H](C(=O)N[C@@H](Cc1ccccc1)[C@@H](O)CN(Cc1ccc(-c2ccccn2)cc1)NC(=O)[C@@H](NC(=O)OC)C(C)(C)C)C(C)(C)C [ATAZANAVIR] | 8.52

Tested on: Human immunodeficiency virus 1
Assay: Antiviral activity against multi drug-resistant HIV1 isolate of subtype G in PHA-stimulated human PBMC assessed as inhibition of p24 antigen production
Assay type: functional, organism-based
Settings: Human immunodeficiency virus 1, isolate G

Row | SMILES | pIC50
4 | CC(C)CN(C[C@@H](O)[C@H](Cc1ccccc1)NC(=O)O[C@H]1CCOC1)S(=O)(=O)c1ccc(N)cc1 | 6.41
5 | Cc1ccccc1CNC(=O)[C@H]1N(C(=O)[C@@H](O)[C@H](Cc2ccccc2)NC(=O)O[C@H]2CO[C@H]3OCC[C@H]32)CSC1(C)C | 7.54
6 | COC(=O)N[C@H](C(=O)N[C@@H](Cc1ccccc1)[C@@H](O)CN(Cc1ccc(-c2ccccn2)cc1)NC(=O)[C@@H](NC(=O)OC)C(C)(C)C)C(C)(C)C [ATAZANAVIR] | 7.54

Tested on: Human immunodeficiency virus 1
Assay: Antiviral activity against multi drug-resistant HIV1 isolate of subtype MM in PHA-stimulated human PBMC assessed as inhibition of p24 antigen production
Assay type: functional, organism-based
Settings: Human immunodeficiency virus 1, isolate MM

Row | SMILES | pIC50
7 | CC(C)CN(C[C@@H](O)[C@H](Cc1ccccc1)NC(=O)O[C@H]1CCOC1)S(=O)(=O)c1ccc(N)cc1 | 6.50
8 | Cc1ccccc1CNC(=O)[C@H]1N(C(=O)[C@@H](O)[C@H](Cc2ccccc2)NC(=O)O[C@H]2CO[C@H]3OCC[C@H]32)CSC1(C)C | 7.38
9 | COC(=O)N[C@H](C(=O)N[C@@H](Cc1ccccc1)[C@@H](O)CN(Cc1ccc(-c2ccccn2)cc1)NC(=O)[C@@H](NC(=O)OC)C(C)(C)C)C(C)(C)C [ATAZANAVIR] | 7.40

Tested on: Human immunodeficiency virus 1
Assay: Antiviral activity against multi drug-resistant HIV1 isolate of subtype JSL in PHA-stimulated human PBMC assessed as inhibition of p24 antigen production
Assay type: functional, organism-based
Settings: Human immunodeficiency virus 1, isolate JSL

Row | SMILES | pIC50
10 | Cc1ccccc1CNC(=O)[C@H]1N(C(=O)[C@@H](O)[C@H](Cc2ccccc2)NC(=O)O[C@H]2CO[C@H]3OCC[C@H]32)CSC1(C)C | 6.63
11 | COC(=O)N[C@H](C(=O)N[C@@H](Cc1ccccc1)[C@@H](O)CN(Cc1ccc(-c2ccccn2)cc1)NC(=O)[C@@H](NC(=O)OC)C(C)(C)C)C(C)(C)C [ATAZANAVIR] | 6.20

Biological target: Protease (Human immunodeficiency virus 1, UniProt Q9YQ12)
Sequence (Q9YQ12 whole entry): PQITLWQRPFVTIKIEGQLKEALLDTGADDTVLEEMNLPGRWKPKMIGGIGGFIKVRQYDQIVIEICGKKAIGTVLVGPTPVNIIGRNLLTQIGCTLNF
Assay: Inhibition of HIV1 protease
Settings: not given

Row | SMILES | pKi
12 | Cc1ccccc1CNC(=O)[C@H]1N(C(=O)[C@@H](O)[C@H](Cc2ccccc2)NC(=O)O[C@H]2CO[C@H]3OCC[C@H]32)CSC1(C)C | 11.28
13 | COc1ccc(CNC(=O)[C@H]2N(C(=O)[C@@H](O)[C@H](Cc3ccccc3)NC(=O)O[C@H]3CO[C@H]4OCC[C@H]43)CSC2(C)C)c(C)c1 | 8.69
14 | Cc1ccccc1CNC(=O)[C@H]1N(C(=O)[C@@H](O)[C@H](Cc2ccccc2)NC(=O)O[C@@H]2CCOCOC2)CSC1(C)C | 9.11
15 | Cc1ccccc1CNC(=O)[C@H]1N(C[C@@H](O)[C@H](Cc2ccccc2)NC(=O)O[C@H]2CO[C@H]3OCC[C@H]32)CSC1(C)C | 8.59
16 | Cc1ccccc1CNC(=O)[C@H]1N(C(=O)[C@@H](O)[C@H](Cc2ccccc2)NC(=O)O[C@@H]2C[C@@H]3CCO[C@@H]3C2)CSC1(C)C | 9.54
17 | Cc1ccccc1CNC(=O)[C@H]1N(C(=O)[C@@H](O)[C@H](Cc2ccccc2)NC(=O)O[C@@H]2C[C@@H]3OCO[C@@H]3C2)CSC1(C)C | 9.19
18 | Cc1cc(N)ccc1CNC(=O)[C@H]1N(C(=O)[C@@H](O)[C@H](Cc2ccccc2)NC(=O)O[C@H]2CO[C@H]3OCC[C@H]32)CSC1(C)C | 9.00
19 | Cc1cc(CO)ccc1CNC(=O)[C@H]1N(C(=O)[C@@H](O)[C@H](Cc2ccccc2)NC(=O)O[C@H]2CO[C@H]3OCC[C@H]32)CSC1(C)C | 9.51
20 | Cc1ccccc1CNC(=O)[C@H]1N(C[C@@H](O)[C@H](Cc2ccccc2)NC(=O)O[C@H]2CCOC2)CSC1(C)C | 7.06
21 | Cc1ccccc1CNC(=O)[C@H]1N(C(=O)[C@@H](O)[C@H](Cc2ccccc2)NC(=O)O[C@H]2CCOC2)CSC1(C)C | 9.68

Tested on: Human immunodeficiency virus 1
Assay: Antiviral activity against multi drug-resistant HIV1 isolate of subtype C in PHA-stimulated human PBMC assessed as inhibition of p24 antigen production
Assay type: functional, organism-based
Settings: Human immunodeficiency virus 1, isolate C

Row | SMILES | pIC50
22 | CC(C)CN(C[C@@H](O)[C@H](Cc1ccccc1)NC(=O)O[C@H]1CCOC1)S(=O)(=O)c1ccc(N)cc1 | 6.46
23 | Cc1ccccc1CNC(=O)[C@H]1N(C(=O)[C@@H](O)[C@H](Cc2ccccc2)NC(=O)O[C@H]2CO[C@H]3OCC[C@H]32)CSC1(C)C | 7.21
24 | COC(=O)N[C@H](C(=O)N[C@@H](Cc1ccccc1)[C@@H](O)CN(Cc1ccc(-c2ccccn2)cc1)NC(=O)[C@@H](NC(=O)OC)C(C)(C)C)C(C)(C)C [ATAZANAVIR] | 7.35

Tested on: Human immunodeficiency virus 1
Assay: Ratio of IC50 for multi drug-resistant HIV1 isolate of subtype G to IC50 for wild type HIV1 isolate ERS104pre
Assay type: functional
Settings: not given
In short: (§1)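 Each assay run in duplicate; values are means (±1 SD) from two or three independent experiments. Fold change is the IC50 against each drug-resistant isolate divided by the IC50 against wild-type HIV-1 ERS104pre.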

Row | SMILES | Ratio IC50
25 | CC(C)CN(C[C@@H](O)[C@H](Cc1ccccc1)NC(=O)O[C@H]1CCOC1)S(=O)(=O)c1ccc(N)cc1 | 9
26 | Cc1ccccc1CNC(=O)[C@H]1N(C(=O)[C@@H](O)[C@H](Cc2ccccc2)NC(=O)O[C@H]2CO[C@H]3OCC[C@H]32)CSC1(C)C | 1
27 | COC(=O)N[C@H](C(=O)N[C@@H](Cc1ccccc1)[C@@H](O)CN(Cc1ccc(-c2ccccn2)cc1)NC(=O)[C@@H](NC(=O)OC)C(C)(C)C)C(C)(C)C [ATAZANAVIR] | 10

Tested on: Human immunodeficiency virus 1
Assay: Ratio of IC50 for multi drug-resistant HIV1 isolate of subtype C to IC50 for wild type HIV1 isolate ERS104pre
Assay type: functional
Settings: not given
In short: as §1

Row | SMILES | Ratio IC50
28 | CC(C)CN(C[C@@H](O)[C@H](Cc1ccccc1)NC(=O)O[C@H]1CCOC1)S(=O)(=O)c1ccc(N)cc1 | 8
29 | Cc1ccccc1CNC(=O)[C@H]1N(C(=O)[C@@H](O)[C@H](Cc2ccccc2)NC(=O)O[C@H]2CO[C@H]3OCC[C@H]32)CSC1(C)C | 2
30 | COC(=O)N[C@H](C(=O)N[C@@H](Cc1ccccc1)[C@@H](O)CN(Cc1ccc(-c2ccccn2)cc1)NC(=O)[C@@H](NC(=O)OC)C(C)(C)C)C(C)(C)C [ATAZANAVIR] | 15

Tested on: Human immunodeficiency virus 1
Assay: Antiviral activity against multi drug-resistant HIV1 isolate of subtype TM in PHA-stimulated human PBMC assessed as inhibition of p24 antigen production
Assay type: functional, organism-based
Settings: Human immunodeficiency virus 1, isolate TM

Row | SMILES | pIC50
31 | CC(C)CN(C[C@@H](O)[C@H](Cc1ccccc1)NC(=O)O[C@H]1CCOC1)S(=O)(=O)c1ccc(N)cc1 | 6.39
32 | Cc1ccccc1CNC(=O)[C@H]1N(C(=O)[C@@H](O)[C@H](Cc2ccccc2)NC(=O)O[C@H]2CO[C@H]3OCC[C@H]32)CSC1(C)C | 7.19
33 | COC(=O)N[C@H](C(=O)N[C@@H](Cc1ccccc1)[C@@H](O)CN(Cc1ccc(-c2ccccn2)cc1)NC(=O)[C@@H](NC(=O)OC)C(C)(C)C)C(C)(C)C [ATAZANAVIR] | 7.33

Tested on: Human immunodeficiency virus 1
Assay: Antiviral activity against HIV1 LAI in human MT2 cells after 7 days by MTT assay
Assay type: functional, organism-based
Settings: Human immunodeficiency virus 1, LAI, MT2, 168 h
In short: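 Human T-lymphoid MT-2 cells were exposed to 100 TCID50 of HIV-1LAI and cultured in the presence of each protease inhibitor. IC50 was determined by MTT assay. Values are means of at least three experiments.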

Row | SMILES | pIC50
34 | Cc1ccccc1CNC(=O)[C@H]1N(C(=O)[C@@H](O)[C@H](Cc2ccccc2)NC(=O)O[C@H]2CO[C@H]3OCC[C@H]32)CSC1(C)C | 8.05
35 | COc1ccc(CNC(=O)[C@H]2N(C(=O)[C@@H](O)[C@H](Cc3ccccc3)NC(=O)O[C@H]3CO[C@H]4OCC[C@H]43)CSC2(C)C)c(C)c1 | 7.29
36 | Cc1ccccc1CNC(=O)[C@H]1N(C(=O)[C@@H](O)[C@H](Cc2ccccc2)NC(=O)O[C@@H]2C[C@@H]3CCO[C@@H]3C2)CSC1(C)C | 7.89
37 | Cc1cc(N)ccc1CNC(=O)[C@H]1N(C(=O)[C@@H](O)[C@H](Cc2ccccc2)NC(=O)O[C@H]2CO[C@H]3OCC[C@H]32)CSC1(C)C | 6.28
38 | Cc1cc(CO)ccc1CNC(=O)[C@H]1N(C(=O)[C@@H](O)[C@H](Cc2ccccc2)NC(=O)O[C@H]2CO[C@H]3OCC[C@H]32)CSC1(C)C | 6.64
39 | Cc1ccccc1CNC(=O)[C@H]1N(C(=O)[C@@H](O)[C@H](Cc2ccccc2)NC(=O)O[C@H]2CCOC2)CSC1(C)C | 7.70

Tested on: Human immunodeficiency virus 1
Assay: Ratio of IC50 for multi drug-resistant HIV1 isolate of subtype TM to IC50 for wild type HIV1 isolate ERS104pre
Assay type: functional
Settings: not given
In short: as §1

Row | SMILES | Ratio IC50
40 | CC(C)CN(C[C@@H](O)[C@H](Cc1ccccc1)NC(=O)O[C@H]1CCOC1)S(=O)(=O)c1ccc(N)cc1 | 9
41 | Cc1ccccc1CNC(=O)[C@H]1N(C(=O)[C@@H](O)[C@H](Cc2ccccc2)NC(=O)O[C@H]2CO[C@H]3OCC[C@H]32)CSC1(C)C | 2
42 | COC(=O)N[C@H](C(=O)N[C@@H](Cc1ccccc1)[C@@H](O)CN(Cc1ccc(-c2ccccn2)cc1)NC(=O)[C@@H](NC(=O)OC)C(C)(C)C)C(C)(C)C [ATAZANAVIR] | 16

Tested on: Human immunodeficiency virus 1
Assay: Ratio of IC50 for multi drug-resistant HIV1 isolate of subtype JSL to IC50 for wild type HIV1 isolate ERS104pre
Assay type: functional
Settings: not given
In short: as §1

Row | SMILES | Ratio IC50
43 | CC(C)CN(C[C@@H](O)[C@H](Cc1ccccc1)NC(=O)O[C@H]1CCOC1)S(=O)(=O)c1ccc(N)cc1 | 12
44 | Cc1ccccc1CNC(=O)[C@H]1N(C(=O)[C@@H](O)[C@H](Cc2ccccc2)NC(=O)O[C@H]2CO[C@H]3OCC[C@H]32)CSC1(C)C | 8
45 | COC(=O)N[C@H](C(=O)N[C@@H](Cc1ccccc1)[C@@H](O)CN(Cc1ccc(-c2ccccn2)cc1)NC(=O)[C@@H](NC(=O)OC)C(C)(C)C)C(C)(C)C [ATAZANAVIR] | 212

Tested on: Human immunodeficiency virus 1
Assay: Ratio of IC50 for multi drug-resistant HIV1 isolate of subtype MM to IC50 for wild type HIV1 isolate ERS104pre
Assay type: functional
Settings: not given
In short: as §1

Row | SMILES | Ratio IC50
46 | CC(C)CN(C[C@@H](O)[C@H](Cc1ccccc1)NC(=O)O[C@H]1CCOC1)S(=O)(=O)c1ccc(N)cc1 | 7
47 | Cc1ccccc1CNC(=O)[C@H]1N(C(=O)[C@@H](O)[C@H](Cc2ccccc2)NC(=O)O[C@H]2CO[C@H]3OCC[C@H]32)CSC1(C)C | 1
48 | COC(=O)N[C@H](C(=O)N[C@@H](Cc1ccccc1)[C@@H](O)CN(Cc1ccc(-c2ccccn2)cc1)NC(=O)[C@@H](NC(=O)OC)C(C)(C)C)C(C)(C)C [ATAZANAVIR] | 13
